The text below walks through data of ChEMBL document CHEMBL3045703, “Synthesis and insect antifeedant activity of plumbagin derivatives with the amino acid moiety” (2009).

SMILES strings stand for the structures.

Type in all cases: functional
In assay [1] the test system is Achaea janata. Briefly: Toxicity in third instar larvae of Achaea janata assessed as mortality at 4 ug/insect measured after 4 to 28 days by topical bioassay.
Assay [2] deals with Spodoptera litura. Description: Antifeedant activity against third-instar larvae of tobacco caterpillar Spodoptera litura in compound treated fresh castor leaves assessed as consumption at 28 +/- 2 degC, relative humidity 65 +/- 5 measured after 6 to 24 hr. A digest of the protocol: (§1)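 No-choice leaf-disk test on castor leaf discs; control discs got solvent only. Prestarved third instar larvae reared on fresh castor leaves at 28 ± 2 °C, RH 65 ± 5, 16:8 light/dark. Consumed area tracked at 6, 12 and 24 h and measured with a leaf area meter. Antifeedant index = (C − T)/(C + T) × 100. 10 sets per concentration, each test run in triplicate; mean ± SD.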

In assay [3] the test system is Spodoptera litura. Description: Toxicity in third-instar larvae of tobacco caterpillar Spodoptera litura assessed as mortality at 4 ug/insect measured after 4 to 28 days by topical bioassay.
In assay [4] the test system is Achaea janata. Briefly: Antifeedant activity against third instar larvae of Achaea janata in compound treated fresh castor leaves assessed as consumption at 28 +/- 2 degC, relative humidity 65 +/- 5 measured after 6 to 24 hr. The procedure, abridged: as §1
Assay [5] relates to Achaea janata. Description: Antifeedant activity against third instar larvae of Achaea janata in compound treated fresh castor leaves assessed as consumption at 0.1% measured after 6 to 24 hr. The procedure, abridged:
as §1

Assay [6] deals with Spodoptera litura. Briefly: Antifeedant activity against third-instar larvae of tobacco caterpillar Spodoptera litura in compound treated fresh castor leaves assessed as consumption at 0.1% measured after 6 to 24 hr. A digest of the protocol: as §1
Assay [7] concerns Spodoptera litura. Briefly: Toxicity in third-instar larvae of tobacco caterpillar Spodoptera litura assessed as mortality at 1 ug/insect measured after 4 to 28 days by topical bioassay.
Assay [8] has as its system Achaea janata. Briefly: Toxicity in third instar larvae of Achaea janata assessed as mortality at 1 ug/insect measured after 4 to 28 days by topical bioassay.

In general, mortality refers to the percentage killed. With `COc1cccc2c1C(=O)C(NCCOC(=O)c1ccc(NC(C)=O)cc1)=C(C)C2=O`, the mortality in the assay with Achaea janata [1] is on record as <20%; in the assay with Spodoptera litura [3], 63.8%. Also, the “Antifeedant EC50 (leaf-consumption)” value in the assay with Spodoptera litura [2] amounted to 117.25 microg/cm2. Besides, in the assay on Achaea janata [4], the “antifeedant EC50” value turned out to be 268.88 microg/cm2.
On the same counts, the results for `COc1cccc2c1C(=O)C(NCCOC(=O)[C@H](C)NC(C)=O)=C(C)C2=O` are <20%, <20%, >500 microg/cm2 and 340.63 microg/cm2.
As to `COc1cccc2c1C(=O)C(NCCOC(=O)CNC(C)=O)=C(C)C2=O`, the mortality with Achaea janata [1] is listed as 100%; with Spodoptera litura [3], <20%. For the same compound, in the assay on Spodoptera litura [2], the “Antifeedant EC50 (leaf-consumption)” value is given as 36.87 microg/cm2. Further, the “antifeedant EC50” value with Achaea janata [4] worked out at 69.51 microg/cm2.
On the same counts, the results for `COc1cccc2c1C(=O)C(NCCOC(=O)[C@H](CS)NC(C)=O)=C(C)C2=O` are <20%, 100%, >500 microg/cm2 and >500 microg/cm2.
In the case of `CC[C@H](C)[C@H](NC(C)=O)C(=O)OCCNC1=C(C)C(=O)c2cccc(OC)c2C1=O`, the mortality with Achaea janata [1] and in the assay on Spodoptera litura [3] was <20% throughout. The “Antifeedant EC50 (leaf-consumption)” value with Spodoptera litura [2] is listed as >500 microg/cm2. For the same compound, in the assay with Achaea janata [4], the “antifeedant EC50” value stood at 292 microg/cm2.
Take `COc1cccc2c1C(=O)C(NCCOC(=O)[C@@H](NC(C)=O)C(C)C)=C(C)C2=O`: the values for the mortality with Achaea janata [1] and with Spodoptera litura [3] were 32.6% and 84.5%, respectively. Moreover, the “Antifeedant EC50 (leaf-consumption)” value in the assay on Spodoptera litura [2] is recorded as >500 microg/cm2. Further, in the assay on Achaea janata [4], the “antifeedant EC50” value stood at 104.59 microg/cm2.
`COc1cccc2c1C(=O)C(NCCOC(=O)[C@H](CC(C)C)NC(C)=O)=C(C)C2=O`: the mortality with Achaea janata [1] is <20%; in the assay on Spodoptera litura [3], 74.2%. In the assay with Spodoptera litura [2], the “Antifeedant EC50 (leaf-consumption)” value amounted to 466.28 microg/cm2. In the assay with Achaea janata [4], the “antifeedant EC50” value is listed as >500 microg/cm2.
With `COc1cccc2c1C(=O)C(NCCOC(=O)[C@H](CCSC)NC(C)=O)=C(C)C2=O`, the mortality in the assay with Achaea janata [1] was 100%; in the assay with Spodoptera litura [3], <20%. The “Antifeedant EC50 (leaf-consumption)” value with Spodoptera litura [2] stood at 48.47 microg/cm2. Further, in the assay with Achaea janata [4], the “antifeedant EC50” value is reported as 37.37 microg/cm2.
As to `COc1cccc2c1C(=O)C(NCCOC(=O)[C@H](Cc1ccc(O)cc1)NC(C)=O)=C(C)C2=O`, the results for the mortality with Achaea janata [1] and in the assay with Spodoptera litura [3] were 24.6% and <20%, respectively. Besides, the “Antifeedant EC50 (leaf-consumption)” value with Spodoptera litura [2] is reported as 461 microg/cm2. For the same compound, in the assay with Achaea janata [4], the “antifeedant EC50” value amounted to 199.45 microg/cm2.
For `COc1cccc2c1C(=O)C(NCCOC(=O)[C@H](Cc1ccccc1)NC(C)=O)=C(C)C2=O` the same measures were 23.4%, <20%, 105.93 microg/cm2 and 51.96 microg/cm2.
For `CC1=CC(=O)c2c(O)cccc2C1=O` [PLUMBAGIN], the mortality with Achaea janata [1] and with Spodoptera litura [3] was <20% each time. The Activity in the assay with Achaea janata [5] came to 35.69%; in the assay on Spodoptera litura [6], 26%.
On to `COc1cccc2c1C(=O)C(NCCOC(=O)CCCNC(C)=O)=C(C)C2=O`, for which the mortality with Achaea janata [1] and in the assay on Spodoptera litura [3] was <20% each time. The “Antifeedant EC50 (leaf-consumption)” value in the assay on Spodoptera litura [2] is given as 247.59 microg/cm2. In addition, the “antifeedant EC50” value in the assay with Achaea janata [4] was >500 microg/cm2.
`C/C=C(\C)C(=O)O[C@H]1C[C@@H](OC(C)=O)[C@@]2(C(=O)OC)CO[C@H]3[C@@H](O)[C@@](C)([C@]45O[C@@]4(C)[C@@H]4C[C@H]5O[C@@H]5OC=C[C@@]54O)[C@H]4[C@]1(CO[C@]4(O)C(=O)OC)[C@@H]32` [AZADIRACHTIN A]: the mortality with Spodoptera litura [7] was found to be 84%; with Achaea janata [8], 93.6%.
